Consider six molecules from ChEMBL document CHEMBL2384924, “Antagonists for the orphan G-protein-coupled receptor GPR55 based on a coumarin scaffold” (J Med Chem, 2013).

Assay [1] addresses T1, G-protein coupled receptor 55 (Homo sapiens, UniProt Q9Y2T6). Nature of the assay: Antagonist activity at human GPR55 expressed in HEK293 cells assessed as inhibition of LPI-induced beta-arrestin recruitment incubated 60 mins prior to LPI addition by beta-arrestin translocation assay. It is filed as cell-based. On the set-up: scale not given: the % may be the effect or the level left.

For assay [2], the target named is T2, Cannabinoid receptor 1 (Homo sapiens, UniProt P21554). Nature of the assay: Antagonist activity at human CB1 receptor expressed in CHOK1 cells assessed as inhibition of forskolin-stimulated cAMP level at 10 uM. It is filed as functional, cell-based. Particulars: CHO-K1.
T2 sequence (P21554 whole entry): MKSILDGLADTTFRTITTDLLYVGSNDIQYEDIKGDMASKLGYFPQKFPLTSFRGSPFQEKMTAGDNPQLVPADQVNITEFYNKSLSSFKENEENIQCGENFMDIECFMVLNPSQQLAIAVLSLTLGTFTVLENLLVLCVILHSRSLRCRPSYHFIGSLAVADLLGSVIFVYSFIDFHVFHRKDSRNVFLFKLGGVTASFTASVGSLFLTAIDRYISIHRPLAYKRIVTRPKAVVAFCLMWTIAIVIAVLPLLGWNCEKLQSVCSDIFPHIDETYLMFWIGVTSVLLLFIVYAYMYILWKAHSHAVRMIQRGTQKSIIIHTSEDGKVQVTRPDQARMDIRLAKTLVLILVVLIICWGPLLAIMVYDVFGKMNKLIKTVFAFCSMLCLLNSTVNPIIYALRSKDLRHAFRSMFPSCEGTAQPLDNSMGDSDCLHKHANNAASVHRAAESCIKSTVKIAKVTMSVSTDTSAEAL
In assay [3] the target is T2, Cannabinoid receptor 1. Nature of the assay: Displacement of [3H]-CP55,940 from human CB1 receptor transfected in CHOK1 cells. The format is cell-based, CHO-K1.
The target of assay [4] is T3, N-arachidonyl glycine receptor (Homo sapiens, UniProt Q14330).
T3 sequence (Q14330 whole entry): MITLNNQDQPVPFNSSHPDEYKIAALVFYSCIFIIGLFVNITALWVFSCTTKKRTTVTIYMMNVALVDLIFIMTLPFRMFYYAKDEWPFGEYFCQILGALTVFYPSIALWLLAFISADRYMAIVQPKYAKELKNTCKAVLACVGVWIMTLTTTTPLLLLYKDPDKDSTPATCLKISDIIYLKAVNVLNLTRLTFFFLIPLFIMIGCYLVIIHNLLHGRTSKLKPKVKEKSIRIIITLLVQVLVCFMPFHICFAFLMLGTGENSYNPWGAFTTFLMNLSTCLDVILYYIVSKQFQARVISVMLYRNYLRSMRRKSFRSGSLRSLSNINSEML
In words: Antagonist activity at human GPR18 transfected in CHO cells assessed as delta9-THC-induced beta-arrestin recruitment incubated 60 mins prior to delta9-THC addition by beta-arrestin translocation assay. It is filed as cell-based. The method in brief: (§1)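 CHO cells stably expressing human GPR18 were seeded at 20,000 cells/well for 24 h at 37°C. Compound in PBS/10% DMSO/0.1% BSA was added 60 min before the GPR18 agonist 3 at 10 µM. The supplier's detection reagent was used, and luminescence was read after 60 min at RT. Screening was at 10 µM (% inhibition); IC50 from concentration-inhibition curves. Three independent experiments in duplicate.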

The target in assay [5] is T1, G-protein coupled receptor 55. In words: Agonist activity at human GPR55 transfected in CHO cells at 10 uM after 90 mins by beta-arrestin translocation assay. It is filed as cell-based. The method in brief:
(§2)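 CHO cells stably expressing human GPR55 (β-galactosidase fragment complementation) were seeded at 20,000 cells/well in Opti-MEM with 2% FCS for 24 h at 37°C. Compound was diluted in PBS with 10% DMSO and 0.1% BSA, screened at 10 µM and incubated 90 min at 37°C. Galacton-Star/Emerald-II/lysis buffer (1:5:19) was added for 60 min at RT, then luminescence was read. Response is relative to 1 µM LPI (100%).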

In assay [6] the target is T4, Cannabinoid receptor 2 (Homo sapiens, UniProt P34972). In words: Antagonist activity at human CB2 receptor expressed in CHOK1 cells assessed as inhibition of forskolin-stimulated cAMP level at 10 uM. It is filed as functional, cell-based. Particulars: CHO-K1.
T4 sequence (P34972 whole entry): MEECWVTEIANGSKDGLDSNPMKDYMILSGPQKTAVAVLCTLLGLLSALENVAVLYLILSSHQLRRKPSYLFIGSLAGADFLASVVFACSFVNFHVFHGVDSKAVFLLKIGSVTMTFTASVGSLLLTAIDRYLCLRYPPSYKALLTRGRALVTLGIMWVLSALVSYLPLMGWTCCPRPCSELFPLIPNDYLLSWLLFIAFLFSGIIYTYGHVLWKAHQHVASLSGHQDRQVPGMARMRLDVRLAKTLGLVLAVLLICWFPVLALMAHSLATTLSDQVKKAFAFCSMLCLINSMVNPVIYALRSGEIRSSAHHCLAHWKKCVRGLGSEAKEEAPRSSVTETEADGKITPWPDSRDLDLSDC
In assay [7] the target is T1, G-protein coupled receptor 55. In words: Antagonist activity at human GPR55 transfected in CHO cells assessed as inhibition of LPI-induced beta-arrestin recruitment incubated 60 mins prior to LPI addition by beta-arrestin translocation assay. It is filed as cell-based. The method in brief:
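CHO cells stably expressing human GPR55 were seeded at 20,000 cells/well for 24 h at 37°C. Compound in PBS/10% DMSO/0.1% BSA was added 60 min before 1 µM LPI. Galacton-Star/Emerald-II/lysis buffer (pH 8) was applied for 60 min at RT, with luminescence read-out. Screening was at 10 µM (% inhibition). IC50 was measured where inhibition exceeded 60%. Three independent experiments in duplicate.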

Assay [8] deals with T5, N-arachidonyl glycine receptor (Homo sapiens) (UniProt Q14330).
T5 sequence (whole entry): T3 sequence (Q14330 whole entry)
Nature of the assay: Antagonist activity at human GPR18 transfected in CHO cells assessed as delta9-THC-induced beta-arrestin recruitment at 10 uM incubated 60 mins prior to delta9-THC addition by beta-arrestin translocation assay. Further details: scale not given: the % may be the effect or the level left. The format is cell-based. The method in brief:
as §1

Assay [9] addresses T4, Cannabinoid receptor 2. In words: Displacement of [3H]-CP55,940 from human CB2 receptor transfected in CHOK1 cells. It is filed as cell-based, CHO-K1. The method in brief:
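CHO cells stably expressing human CB2 supplied the membranes, 1 µg protein per vial. Compounds were screened at 10 µM, and full competition curves were run where inhibition was about 50% or more. Three independent experiments in duplicate.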

Assay [10] addresses T1, G-protein coupled receptor 55. In words: Antagonist activity at human GPR55 transfected in CHO cells assessed as inhibition of LPI-induced beta-arrestin recruitment incubated 60 mins prior to LPI addition by Gaddum method. The format is cell-based. The method in brief:
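In the human GPR55 CHO β-arrestin luminescence assay, full LPI concentration-response curves were run without and with 3-4 antagonist concentrations. Antagonist was preincubated 1 h, then incubated with agonist […]. KB was estimated by the Gaddum method. Three independent experiments in duplicate.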

Assay [11] addresses T4, Cannabinoid receptor 2. In words: Agonist activity at human CB2 receptor expressed in CHOK1 cells assessed as […] of forskolin-stimulated cAMP level at 10 uM. It is filed as functional, cell-based. Particulars: CHO-K1.
Assay [12] addresses T2, Cannabinoid receptor 1. Nature of the assay: Agonist activity at human CB1 receptor expressed in CHOK1 cells assessed as […] of forskolin-stimulated cAMP level at 10 uM. The format is functional, cell-based. Particulars: CHO-K1.
The target in assay [13] is T1, G-protein coupled receptor 55. Nature of the assay: Agonist activity at human GPR55 transfected in CHO cells after 90 mins by beta-arrestin translocation assay relative to LPI. It is filed as cell-based. The method in brief: as §2

Activity calls are given as the source filed them. Unless noted, the calls are words filed in the database; no cut-off is given here.

T1 sequence (Q9Y2T6 whole entry): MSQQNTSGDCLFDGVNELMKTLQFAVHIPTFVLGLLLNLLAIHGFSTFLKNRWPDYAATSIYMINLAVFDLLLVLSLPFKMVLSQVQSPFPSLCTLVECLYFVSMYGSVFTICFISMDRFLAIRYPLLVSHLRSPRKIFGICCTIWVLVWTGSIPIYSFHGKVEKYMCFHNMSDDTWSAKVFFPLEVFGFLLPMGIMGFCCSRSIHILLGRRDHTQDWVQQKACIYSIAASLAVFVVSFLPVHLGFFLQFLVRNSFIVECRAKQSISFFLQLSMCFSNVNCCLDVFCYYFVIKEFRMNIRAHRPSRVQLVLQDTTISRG

`C=C(C)[C@@H]1CCC(C)=C[C@H]1c1c(O)cc(CCC)cc1O`: the Activity in assay [1] amounted to 56%.

As for `CCCc1cc(O)c2c(c1)OC(C)(C)[C@@H]1CCC(C)=C[C@@H]21`, the Activity in [1] is 50%.

Take `CCCCCc1cc(OC)c2cc(Cc3ccc(Br)cc3)c(=O)oc2c1`: the inhibition entry on Cannabinoid receptor 1 [2] and at Cannabinoid receptor 2 [6] was “Active” throughout. The Ki was 10.2 µM on Cannabinoid receptor 1 [3] and 0.578 µM at Cannabinoid receptor 2 [9]. Besides, the results for the IC50 in assay [4] and in [7] were more than 10 µM and 3.76 µM, respectively. In addition, in [5], the outcome was inactive. In addition, the Activity in [8] was determined as 30%.

`CCCCCc1cc(OC)c2cc(Cc3cccc(OC)c3)c(=O)oc2c1`: the IC50 in assay [4] was more than 10 µM; in [7], 3.23 µM. Moreover, in assay [5], the outcome was inactive. Also, the results for the Kb in assay [10] and in assay [7] (read-out: pA2 (converted)) were 16.5 µM and 7.94 pM, respectively. Moreover, the Activity in assay [8] came out at 33%. For the same molecule, the result at Cannabinoid receptor 2 [11] and on Cannabinoid receptor 1 [12] was Active.

`CCCCCCCC(C)(C)c1cc(O)c2cc(Cc3ccccc3O)c(=O)oc2c1`: the IC50 came to 12.5 µM in [4] and 0.113 µM in [7]. For the same molecule, the result in assay [5] was inactive. The Kb in [10] came to 0.561 µM. For the same molecule, the inhibition entry in assay [7] was “Dose-dependent effect”. For the same molecule, the outcome on Cannabinoid receptor 2 [11] was Active.

The molecule `CCCCC/C=C\C/C=C\C/C=C\C/C=C\CCCC(=O)O[C@H](CO)COP(=O)(O)O[C@@H]1[C@H](O)[C@H](O)[C@@H](O)[C@H](O)[C@H]1O` displayed an EC50 in [13] of 1 µM.
